pIC50: −log10 of the molar value. Non-standard residues stand in square brackets, D forms with d. Residues, ends and D or L forms follow the SMILES beside them. *: point of attachment. X1 = COc1cc(C(C)OC(=O)N2CO[C@@H]3[C@H](C)O[C@@H](O[C@H]4C[C@](O)(C(=O)CO)Cc5c(O)c6c(c(O)c54)C(=O)c4c(OC)cccc4C6=O)C[C@@H]32)c([N+](=O)[O-])cc1OCC(=O)NCCOCCOCCOCCn1nnc2c1-c1ccccc1CN(C(=O)CCNC(=O)CCN1C(=O)CC(*)C1=O)c1ccccc1-2; X2 = COc1cc(C(C)OC(=O)N[C@H]2C[C@H](O[C@H]3C[C@](O)(C(=O)CO)Cc4c(O)c5c(c(O)c43)C(=O)c3c(OC)cccc3C5=O)O[C@@H](C)[C@H]2O)c([N+](=O)[O-])cc1OCC(=O)NCCOCCOCCOCCn1nnc2c1-c1ccccc1CN(C(=O)CCNC(=O)CCN1C(=O)CC(*)C1=O)c1ccccc1-2; Mpa = O=C(O)CCS
What was measured:
[1] = Binding affinity to exosomes in human MDA-MB-231 cells assessed as co-localization of compound with exosomes out side nucleus area at 1 uM after 1 to 6 hrs using Cy5-labeled peptides by Hoechst-staining based assay; type: ADME, subcellular, Exosome; settings: mda-mb-231, 1 µM
Method in brief: (§1)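 Cy5-labeled L- or D-MARCKS-ED peptide (1 µM) was co-incubated with fluorescent dye-labeled exosomes on MDA-MB-231 cells for 6 h. Peptide and exosome signals were then examined by confocal microscopy, including higher-magnification 3D images, to assess co-localization relative to the nucleus.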

[2] = Binding affinity to exosomes in human MDA-MB-231 cells assessed as co-localization of compound with exosomes at 1 uM after 1 to 6 hrs using Cy5-labeled peptides by Hoechst-staining based assay; type: ADME, subcellular, Exosome; settings: mda-mb-231, 1 µM; method in brief: as §1
[3] = Binding affinity to exosomes in human MDA-MB-231 cells assessed as co-localization of compound with exosomes on plasma membrane at 1 uM after 1 hr using Cy5-labeled peptides by Hoechst-staining based assay; type: ADME, Exosome; settings: mda-mb-231, 1 h
MDA-MB-231 [4] = assay: Growth inhibition of human MDA-MB-231 cells irradiated with UV light for 15 mins followed by 15 mins incubation and measured after 5 days by crystal violet-staining based assay; type: functional, cell-based; settings: MDA-MB-231, light or radiation study
Method in brief: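 MDA-MB-231 cells exposed to prodrug at various concentrations for 6 h in medium with 10% FBS, washed twice with PBS, then irradiated 15 min with UV black lamp (320-400 nm, max 350 nm, ~0.8 mW/cm2 at 12 cm). Held 15 min at room temperature, washed, refed, and grown until untreated cells reached 80% confluency or 5 days. Crystal violet read-out; IC50 from growth inhibition curves.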

MDA-MB-231 [5] = assay: Growth inhibition of human MDA-MB-231 cells measured after 5 days in absence of irradiation by crystal violet-staining based assay; type: cell-based; settings: MDA-MB-231, 120 h
Method in brief: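 MDA-MB-231 cells given prodrug at various concentrations for 6 h in medium with 10% FBS, washed twice with PBS. Plate wrapped in aluminum foil to exclude ambient UV, no irradiation. Cells then washed, refed, and grown until untreated cells reached 80% confluency or 5 days. Cell density read by crystal violet staining; IC50 from growth inhibition curves.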

MDA-MB-231 [6] = assay: Ratio of IC50 for human MDA-MB-231 cells in absence of irradiation to IC50 for human MDA-MB-231 cells in presence of irradiation
[7] = Drug uptake in human MDA-MB-231 cells at 1 uM after 6 hrs by flow cytometry; type: ADME, cell-based; settings: mda-mb-231, 6 h
Method in brief: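 MDA-MB-231 cells incubated 6 h with 1 µM compound. Uptake read by flow cytometry, with fluorescence intensity normalized to untreated cells. Three biologically independent experiments; standard deviation of mean fluorescence intensity.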

[8] = Drug uptake in human MDA-MB-231 cells at 5 uM after 3 hrs by NucBlue live cell stain-based confocal microscopy; type: ADME; settings: mda-mb-231, 3 h
Method in brief: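 MDA-MB-231 cells exposed to 5 µM conjugate for 3 h, then imaged by confocal microscopy at 40x using anthracycline fluorescence; untreated cells imaged as reference.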

MDA-MB-231 [9] = assay: Cytotoxicity against human MDA-MB-231 cells at 10 uM after 6 hrs by NucBlue live cell stain-based confocal microscopy; settings: mda-mb-231, 6 h
[10] = Induction of exosomes-mediated drug uptake in human […] cells at 1 uM after 6 hrs in presence of cellmask orange-labeled exosomes by tritc channel based assay; settings: mda-mb-231, 6 h; method in brief: as §1
[11] = Induction of exosomes-mediated drug uptake in human […] cells at 1 uM after 6 hrs in presence of cellmask orange-labeled exosomes by Cy5 channel-based assay; settings: mda-mb-231, 6 h; method in brief: as §1
[12] = Drug uptake in human HMEC cells at 1 uM after 1 to 6 hrs using Cy5-labeled peptides by confocal microscopy
[13] = Drug uptake in human MDA-MB-231 cells at 1 uM after 1 to 6 hrs using Cy5-labeled peptides by confocal microscopy; settings: mda-mb-231, 1 µM

Compound | Drug uptake [12] | Drug uptake [13] | pIC50 (MDA-MB-231 [4]) | pIC50 (MDA-MB-231 [5]) | Ratio IC50 (MDA-MB-231 [6]) | Drug uptake [7] | also measured
CC(C)C[C@H](NC(=O)[C@H](CCCCN)NC(=O)[C@H](Cc1ccccc1)NC(=O)[C@H](CO)NC(=O)[C@H](CCCCN)NC(=O)[C@H](CCCCN)NC(=O)[C@H](Cc1ccccc1)NC(=O)[C@H](CO)NC(=O)[C@H](Cc1ccccc1)NC(=O)[C@H](CCCNC(=N)N)NC(=O)[C@H](CCCCN)NC(=O)[C@H](CCCCN)NC(=O)[C@H](CCCCN)NC(=O)[C@H](CCCCN)NC(=O)[C@@H](N)CCCCN)C(=O)N[C@@H](CO)C(=O)NCC(=O)N[C@@H](Cc1ccccc1)C(=O)N[C@@H](CO)C(=O)N[C@@H](Cc1ccccc1)C(=O)N[C@@H](CCCCN)C(=O)N[C@@H](CCCCN)C(=O)N[C@@H](CC(N)=O)C(=O)N[C@@H](CCCCN)C(=O)N[C@@H](CCCCN)C(N)=O | – | – | – | – | – | – | Activity [1]: Active; Activity [2]: Active; Activity [3]: Active
COc1cc(C(C)OC(=O)N2CO[C@@H]3[C@H](C)O[C@@H](O[C@H]4C[C@](O)(C(=O)CO)Cc5c(O)c6c(c(O)c54)C(=O)c4c(OC)cccc4C6=O)C[C@@H]32)c([N+](=O)[O-])cc1OCC(=O)NCCOCCOCCOCCn1nnc2c1-c1ccccc1CN(C(=O)CCNC(=O)CCN1C(=O)CC(SCCC(=O)N[C@H](CCCCN)C(=O)N[C@H](CCCCN)C(=O)N[C@H](CCCCN)C(=O)N[C@H](CCCCN)C(=O)N[C@H](CCCCN)C(=O)N[C@H](CCCNC(=N)N)C(=O)N[C@H](Cc3ccccc3)C(=O)N[C@H](CO)C(=O)N[C@H](Cc3ccccc3)C(=O)N[C@H](CCCCN)C(=O)N[C@H](CCCCN)C(=O)N[C@H](CO)C(=O)N[C@H](Cc3ccccc3)C(=O)N[C@H](CCCCN)C(=O)N[C@H](CC(C)C)C(=O)N[C@H](CO)C(=O)NCC(=O)N[C@H](Cc3ccccc3)C(=O)N[C@H](CO)C(=O)N[C@H](Cc3ccccc3)C(=O)N[C@H](CCCCN)C(=O)N[C@H](CCCCN)C(=O)N[C@H](CC(N)=O)C(=O)N[C@H](CCCCN)C(=O)N[C@H](CCCCN)C(N)=O)C1=O)c1ccccc1-2 (stereo partly specified) | – | – | 7.38 | 5.70 | 130 | Active | Drug uptake [8]: Active; Activity (MDA-MB-231 [9]): Toxic
COc1cc(C(C)OC(=O)N2CO[C@@H]3[C@H](C)O[C@@H](O[C@H]4C[C@](O)(C(=O)CO)Cc5c(O)c6c(c(O)c54)C(=O)c4c(OC)cccc4C6=O)C[C@@H]32)c([N+](=O)[O-])cc1OCC(=O)NCCOCCOCCOCCn1nnc2c1-c1ccccc1CN(C(=O)CCNC(=O)CCN1C(=O)CC(SCCC(=O)N[C@@H](CCCCN)C(=O)N[C@@H](CCCCN)C(=O)N[C@@H](CCCCN)C(=O)N[C@@H](CCCCN)C(=O)N[C@@H](CCCCN)C(=O)N[C@@H](CCCNC(=N)N)C(=O)N[C@@H](Cc3ccccc3)C(=O)N[C@@H](CO)C(=O)N[C@@H](Cc3ccccc3)C(=O)N[C@@H](CCCCN)C(=O)N[C@@H](CCCCN)C(=O)N[C@@H](CO)C(=O)N[C@@H](Cc3ccccc3)C(=O)N[C@@H](CCCCN)C(=O)N[C@@H](CC(C)C)C(=O)N[C@@H](CO)C(=O)NCC(=O)N[C@@H](Cc3ccccc3)C(=O)N[C@@H](CO)C(=O)N[C@@H](Cc3ccccc3)C(=O)N[C@@H](CCCCN)C(=O)N[C@@H](CCCCN)C(=O)N[C@@H](CC(N)=O)C(=O)N[C@@H](CCCCN)C(=O)N[C@@H](CCCCN)C(N)=O)C1=O)c1ccccc1-2 (stereo partly specified) | – | – | 7.82 | 5.60 | 170 | Active | Drug uptake [8]: Active; Activity (MDA-MB-231 [9]): Toxic
CC(C)C[C@@H](NC(=O)[C@@H](CCCCN)NC(=O)[C@@H](Cc1ccccc1)NC(=O)[C@@H](CO)NC(=O)[C@@H](CCCCN)NC(=O)[C@@H](CCCCN)NC(=O)[C@@H](Cc1ccccc1)NC(=O)[C@@H](CO)NC(=O)[C@@H](Cc1ccccc1)NC(=O)[C@@H](CCCNC(=N)N)NC(=O)[C@@H](CCCCN)NC(=O)[C@@H](CCCCN)NC(=O)[C@@H](CCCCN)NC(=O)[C@@H](CCCCN)NC(=O)[C@H](N)CCCCN)C(=O)N[C@H](CO)C(=O)NCC(=O)N[C@H](Cc1ccccc1)C(=O)N[C@H](CO)C(=O)N[C@H](Cc1ccccc1)C(=O)N[C@H](CCCCN)C(=O)N[C@H](CCCCN)C(=O)N[C@H](CC(N)=O)C(=O)N[C@H](CCCCN)C(=O)N[C@H](CCCCN)C(N)=O | Active | Active | – | – | – | – | Activity [1]: Active; Activity [2]: Active; Drug uptake [10]: Active; Drug uptake [11]: Active; Activity [3]: Active
CC[C@H](C)[C@H](NC(=O)[C@H](CCCCN)NC(=O)[C@H](CC(=O)O)NC(=O)[C@H](Cc1ccc(O)cc1)NC(=O)[C@H](CC(=O)O)NC(=O)CNC(=O)CNC(=O)CCSC1CC(=O)N(CCC(=O)NCCC(=O)N2Cc3ccccc3-c3c(nnn3CCOCCOCCOCCNC(=O)COc3cc([N+](=O)[O-])c(C(C)OC(=O)N4CO[C@@H]5[C@H](C)O[C@@H](O[C@H]6C[C@](O)(C(=O)CO)Cc7c(O)c8c(c(O)c76)C(=O)c6c(OC)cccc6C8=O)C[C@@H]54)cc3OC)-c3ccccc32)C1=O)C(=O)NCC(=O)N[C@@H](CCCCN)C(=O)N[C@@H](CC(N)=O)C(=O)N[C@@H](CC(=O)O)C(=O)N[C@@H](C)C(N)=O (stereo partly specified) ([Mpa](X1)GGDYDKIGKNDA-NH2) | – | – | 5.89 | 4.96 | 8.5 | Not Active | –
COc1cc(C(C)OC(=O)N[C@H]2C[C@H](O[C@H]3C[C@](O)(C(=O)CO)Cc4c(O)c5c(c(O)c43)C(=O)c3c(OC)cccc3C5=O)O[C@@H](C)[C@H]2O)c([N+](=O)[O-])cc1OCC(=O)NCCOCCOCCOCCn1nnc2c1-c1ccccc1CN(C(=O)CCNC(=O)CCN1C(=O)CC(SCCC(=O)N[C@@H](CCCCN)C(=O)N[C@@H](CCCCN)C(=O)N[C@@H](CCCCN)C(=O)N[C@@H](CCCCN)C(=O)N[C@@H](CCCCN)C(=O)N[C@@H](CCCNC(=N)N)C(=O)N[C@@H](Cc3ccccc3)C(=O)N[C@@H](CO)C(=O)N[C@@H](Cc3ccccc3)C(=O)N[C@@H](CCCCN)C(=O)N[C@@H](CCCCN)C(=O)N[C@@H](CO)C(=O)N[C@@H](Cc3ccccc3)C(=O)N[C@@H](CCCCN)C(=O)N[C@@H](CC(C)C)C(=O)N[C@@H](CO)C(=O)NCC(=O)N[C@@H](Cc3ccccc3)C(=O)N[C@@H](CO)C(=O)N[C@@H](Cc3ccccc3)C(=O)N[C@@H](CCCCN)C(=O)N[C@@H](CCCCN)C(=O)N[C@@H](CC(N)=O)C(=O)N[C@@H](CCCCN)C(=O)N[C@@H](CCCCN)C(N)=O)C1=O)c1ccccc1-2 (stereo partly specified) ([Mpa](X2)KKKKKRFSFKKSFKLSGFSFKKNKK-NH2) | – | – | 5.92 | 5.19 | 5.4 | Active | –

More lines, main results first:

Drug uptake [12] | Drug uptake [13] | Compound | pIC50 (MDA-MB-231 [4]) | pIC50 (MDA-MB-231 [5]) | Ratio IC50 (MDA-MB-231 [6]) | Drug uptake [7] | also measured
Not Active | Not Active | H-DDDDDRASADDSADLSGASADDDDD-OH | – | – | – | – | –
Not Active | Not Active | H-GGDYDKIGKNDA-OH | – | – | – | – | –
Active | Active | H-KKKGKKNSSKKFFFFSKFKLSRKKK-NH2 | – | – | – | – | –

— ChEMBL document CHEMBL4411341, “Photoactivatable Prodrug of Doxazolidine Targeting Exosomes” (J Med Chem, 2019)
